Test results taken from ChEMBL document CHEMBL3352814, “Design, synthesis and biological evaluation of biphenylamide derivatives as Hsp90 C-terminal inhibitors” (Eur J Med Chem, 2015).
The source made the active and inactive calls. The calls are words filed in the database; no cut-off is given here.

Tests used:
[1] = molecular target: T1, Heat shock protein HSP90 (Homo sapiens) (UniProt P07900+P08238); assay: Inhibition of HSP90 in human MCF7 cells assessed as induction of Akt protein degradation at 0.5 times antiproliferative IC50 level after 24 hrs by Western blotting method; assay type: cell-based
How it was run: (§1)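 MCF-7 cells, grown as for proliferation, treated 24 h with compound in DMSO (1% final). Geldanamycin 0.5 μM and DMSO served as controls. Lysis in cold RIPA with 1 mM PMSF, 2 mM orthovanadate and protease inhibitors, 1 h on ice, then cleared at 14000g, 10 min, 4 °C. BCA protein assay; 20 μg protein run reducing, blotted to nitrocellulose, probed with client antibodies, HRP chemiluminescence. High and low doses were 5-fold and 0.5-fold the antiproliferative value.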

[2] = molecular target: T1, Heat shock protein HSP90 (Homo sapiens); assay: Inhibition of HSP90 in human MCF7 cells assessed as induction of Her2 protein degradation at 0.5 times antiproliferative IC50 level after 24 hrs by Western blotting method; assay type: cell-based; how it was run: as §1
[3] = molecular target: T1, Heat shock protein HSP90 (Homo sapiens); assay: Inhibition of HSP90 in human MCF7 cells assessed as induction of Raf protein degradation at 0.5 times antiproliferative IC50 level after 24 hrs by Western blotting method; assay type: cell-based; how it was run: as §1
[4] = Antiproliferative activity against human SKBR3 cells after 72 hrs by MTS/PMS assay; assay type: functional, cell-based; details: SK-BR-3, 72 h
How it was run: (§2)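 Cells kept in 1:1 Advanced DMEM/F12 with non-essential amino acids, 2 mM L-glutamine, penicillin/streptomycin and 10% FBS at 37 °C, 5% CO2. Seeded 2000 cells/well, attached overnight, then given compound at varying concentrations in DMSO (1% final) for 72 h. Viable cells read by MTS/PMS. Normalised to 1% DMSO wells as 100% proliferation. IC50 from separate experiments run in triplicate.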

[5] = system: MCF7; assay: Antiproliferative activity against human MCF7 cells after 72 hrs by MTS/PMS assay; assay type: functional, cell-based; details: MCF7, 72 h; how it was run: as §2
[6] = molecular target: T1, Heat shock protein HSP90 (Homo sapiens); assay: Inhibition of HSP90 in human MCF7 cells assessed as induction of Her2 protein degradation at 0.5 to 5 times antiproliferative IC50 level after 24 hrs by Western blotting method; assay type: cell-based; how it was run: as §1
[7] = molecular target: T1, Heat shock protein HSP90 (Homo sapiens); assay: Inhibition of HSP90 in human MCF7 cells assessed as induction of Raf protein degradation at 0.5 to 5 times antiproliferative IC50 level after 24 hrs by Western blotting method; assay type: cell-based; how it was run: as §1
[8] = molecular target: T1, Heat shock protein HSP90 (Homo sapiens); assay: Inhibition of HSP90 in human MCF7 cells assessed as induction of Akt protein degradation at 0.5 to 5 times antiproliferative IC50 level after 24 hrs by Western blotting method; assay type: cell-based; how it was run: as §1
[9] = molecular target: T1, Heat shock protein HSP90 (Homo sapiens); assay: Inhibition of HSP90 in human MCF7 cells assessed as induction of Raf protein degradation at 0.1 to 5 uM after 24 hrs by Western blotting method; assay type: cell-based; how it was run: as §1
[10] = molecular target: T1, Heat shock protein HSP90 (Homo sapiens); assay: Inhibition of HSP90 in human MCF7 cells assessed as induction of Akt protein degradation at 0.1 to 5 uM after 24 hrs by Western blotting method; assay type: cell-based; how it was run: as §1
[11] = molecular target: T1, Heat shock protein HSP90 (Homo sapiens); assay: Inhibition of HSP90 in human MCF7 cells assessed as induction of Her2 protein degradation at 0.1 to 5 uM after 24 hrs by Western blotting method; assay type: cell-based; how it was run: as §1

SMILES | inhibition [1] | inhibition [2] | inhibition [3] | IC50 [4] [nM] | IC50 [5] [nM] | inhibition [6] | inhibition [7] | inhibition [8] | inhibition [9] | inhibition [10] | inhibition [11]
COc1ccc(C(=O)Nc2ccc(-c3ccc(OC4CCN(C)CC4)cc3)cc2)cc1-c1ccccc1 | Active | Active | Active | 510 | 840 |  |  |  |  |  | 
CN1CCC(Oc2ccc(-c3ccc(NC(=O)c4cccc5ccccc45)cc3)cc2)CC1 |  |  |  | 350 | 490 | Active | Active | Active |  |  | 
COc1cccc(-c2cc(C(=O)Nc3ccc(-c4ccc(OC5CCN(C)CC5)cc4)cc3)ccc2OC)c1 | Active | Active | Active | 470 | 710 |  |  |  |  |  | 
CC(C)=CCc1cc(C(=O)Nc2cccc(-c3cccc(OC4CCN(C)CC4)c3)c2)ccc1O | Active | Active | Active | 2790 | 1170 |  |  |  |  |  | 
CN1CCC(Oc2ccc(-c3ccc(NC(=O)c4ccc(Br)cc4)cc3)cc2)CC1 |  |  |  | 520 | 520 | inactive | inactive | inactive |  |  | 
COc1ccc(C(=O)Nc2ccc(-c3ccc(OC4CCN(C)CC4)cc3)cc2)cc1-c1cccc(Cl)c1 | Active | Active | Active | 330 | 320 |  |  |  |  |  | 
CN1CCC(Oc2ccc(-c3ccc(NC(=O)c4ccc5ccccc5c4)cc3)cc2)CC1 |  |  |  | 220 | 580 | Active | Active | Active |  |  | 
COc1cccc(-c2cc(C(=O)Nc3cccc(-c4cccc(OC5CCN(C)CC5)c4)c3)ccc2OC)c1 | Active | Active | Active | 1620 | 2000 |  |  |  |  |  | 
CN1CCC(Oc2ccc(-c3ccc(NC(=O)c4cccc(-c5ccccc5)c4)cc3)cc2)CC1 |  |  |  | 730 | 1150 | Active | Active | Active |  |  | 
COc1ccc(C(=O)Nc2ccc(-c3ccc(OC4CCN(C)CC4)cc3)cc2)cc1 |  |  |  | 490 | 650 | Active | Active | Active |  |  | 
COc1ccc(C(=O)Nc2ccc(-c3ccc(OC4CCN(C)CC4)cc3)cc2)cc1-c1ccc(OC(C)=O)cc1 | Active | Active | Active | 140 | 640 |  |  |  | Dose-dependent effect | Dose-dependent effect | Dose-dependent effect
CC(C)=CCc1cc(C(=O)Nc2ccc(-c3ccc(OC4CCN(C)CC4)cc3)cc2)ccc1O | Active | Active | Active | 2270 | 1850 |  |  |  |  |  | 
CN1CCC(Oc2ccc(-c3ccc(NC(=O)c4cc5ccccc5[nH]4)cc3)cc2)CC1 |  |  |  | 640 | 580 | Active | Active | Active |  |  | 
CN1CCC(Oc2ccc(-c3ccc(NC(=O)c4ccc(I)cc4)cc3)cc2)CC1 |  |  |  | 310 | 580 | inactive | inactive | inactive |  |  | 
COc1cccc(C(=O)Nc2ccc(-c3ccc(OC4CCN(C)CC4)cc3)cc2)c1 |  |  |  | 2870 | 5310 |  |  |  |  |  | 
COc1cccc(-c2cc(C(=O)Nc3ccc(-c4ccc(OC5CCN(C)CC5)c(OC)c4)cc3)ccc2OC)c1 |  |  |  | 680 | 1320 |  |  |  |  |  | 
CN1CCC(Oc2ccc(-c3ccc(NC(=O)c4ccc(Cl)cc4)cc3)cc2)CC1 |  |  |  | 570 | 520 | inactive | inactive | inactive |  |  | 
CN1CCC(Oc2ccc(-c3ccc(NC(=O)c4cccc(Cl)c4)cc3)cc2)CC1 |  |  |  | 1940 | 2830 |  |  |  |  |  | 
